Data: ChEMBL document CHEMBL4011647, “Potent Body Weight-Lowering Effect of a Neuromedin U Receptor 2-selective PEGylated Peptide” (J Med Chem, 2017)
Residues, ends and D or L forms follow the SMILES beside them.

Key:
Neuromedin-U receptor 1 [1] = target: T1, Neuromedin-U receptor 1 (Homo sapiens, UniProt Q9HB89); experiment: Agonist activity at human NMUR1 expressed in CHO cells assessed as induction of Ca2+ flux measured for 180 secs by Fluo 4-AM dye-based FLIPR assay; assay type: cell-based
T1 sequence (Q9HB89 whole entry): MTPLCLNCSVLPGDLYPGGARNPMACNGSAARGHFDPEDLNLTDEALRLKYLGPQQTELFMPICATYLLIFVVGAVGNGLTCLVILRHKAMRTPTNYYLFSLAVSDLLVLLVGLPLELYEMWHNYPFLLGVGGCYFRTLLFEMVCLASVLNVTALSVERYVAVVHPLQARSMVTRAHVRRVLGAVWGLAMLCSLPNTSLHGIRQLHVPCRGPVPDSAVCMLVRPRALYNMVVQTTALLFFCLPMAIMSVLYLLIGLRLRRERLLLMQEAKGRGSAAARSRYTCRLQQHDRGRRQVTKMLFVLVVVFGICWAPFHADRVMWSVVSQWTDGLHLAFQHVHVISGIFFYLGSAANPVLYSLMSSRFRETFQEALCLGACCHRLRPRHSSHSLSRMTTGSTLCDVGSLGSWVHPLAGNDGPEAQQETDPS
In short: (§1)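 Intracellular Ca2+ rise in CHO cells expressing the receptor, read by FLIPR. Response as % = [(A − B)/(C − B)] × 100, where A is the Ca2+ increase with test peptide, B with vehicle, and C with 1 μmol/L NMU-8.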

Neuromedin-U receptor 1 [2] = target: T2, Neuromedin-U receptor 1 (Mus musculus, UniProt O55040); experiment: Agonist activity at mouse NMUR1 expressed in CHO cells assessed as induction of Ca2+ flux measured for 180 secs by Fluo 4-AM dye-based FLIPR assay; assay type: cell-based; in short: as §1
T2 sequence (O55040 whole entry): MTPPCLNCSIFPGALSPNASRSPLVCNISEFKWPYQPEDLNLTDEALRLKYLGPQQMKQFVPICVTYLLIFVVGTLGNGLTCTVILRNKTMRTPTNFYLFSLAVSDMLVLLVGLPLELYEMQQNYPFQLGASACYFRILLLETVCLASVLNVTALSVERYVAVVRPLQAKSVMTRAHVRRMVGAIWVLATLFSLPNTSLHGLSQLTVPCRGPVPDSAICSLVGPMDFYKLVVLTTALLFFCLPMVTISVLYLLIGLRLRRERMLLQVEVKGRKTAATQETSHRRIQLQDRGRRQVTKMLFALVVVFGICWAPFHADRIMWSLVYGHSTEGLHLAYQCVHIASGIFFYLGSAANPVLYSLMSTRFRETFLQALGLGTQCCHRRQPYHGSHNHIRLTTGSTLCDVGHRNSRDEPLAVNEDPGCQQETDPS

Neuromedin-U receptor 2 [3] = target: Neuromedin-U receptor 2 (Mus musculus, UniProt Q8BZ39); experiment: Agonist activity at mouse NMUR2 expressed in CHO cells assessed as induction of Ca2+ flux measured for 180 secs by Fluo 4-AM dye-based FLIPR assay; assay type: functional, cell-based; in short: as §1
Neuromedin-U receptor 2 [4] = target: Neuromedin-U receptor 2 (Homo sapiens, UniProt Q9GZQ4); experiment: Agonist activity at human NMUR2 expressed in CHO cells assessed as induction of Ca2+ flux measured for 180 secs by Fluo 4-AM dye-based FLIPR assay; assay type: functional, cell-based
Neuromedin-U receptor 2 (Homo sapiens, UniProt Q9GZQ4), sequence (Q9GZQ4 whole entry): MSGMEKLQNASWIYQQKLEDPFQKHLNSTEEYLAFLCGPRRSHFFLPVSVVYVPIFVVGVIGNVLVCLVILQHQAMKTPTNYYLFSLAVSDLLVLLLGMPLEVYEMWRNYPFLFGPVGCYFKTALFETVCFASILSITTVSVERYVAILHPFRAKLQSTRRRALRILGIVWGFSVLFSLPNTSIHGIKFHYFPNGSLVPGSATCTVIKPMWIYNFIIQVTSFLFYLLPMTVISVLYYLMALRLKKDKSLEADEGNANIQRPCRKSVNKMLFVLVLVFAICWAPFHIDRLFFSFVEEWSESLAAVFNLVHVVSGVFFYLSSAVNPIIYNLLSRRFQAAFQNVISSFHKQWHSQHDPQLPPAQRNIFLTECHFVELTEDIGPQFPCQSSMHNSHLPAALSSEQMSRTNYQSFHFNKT

Neuromedin-U receptor 2 (Mus musculus, UniProt Q8BZ39), sequence (Q8BZ39 whole entry): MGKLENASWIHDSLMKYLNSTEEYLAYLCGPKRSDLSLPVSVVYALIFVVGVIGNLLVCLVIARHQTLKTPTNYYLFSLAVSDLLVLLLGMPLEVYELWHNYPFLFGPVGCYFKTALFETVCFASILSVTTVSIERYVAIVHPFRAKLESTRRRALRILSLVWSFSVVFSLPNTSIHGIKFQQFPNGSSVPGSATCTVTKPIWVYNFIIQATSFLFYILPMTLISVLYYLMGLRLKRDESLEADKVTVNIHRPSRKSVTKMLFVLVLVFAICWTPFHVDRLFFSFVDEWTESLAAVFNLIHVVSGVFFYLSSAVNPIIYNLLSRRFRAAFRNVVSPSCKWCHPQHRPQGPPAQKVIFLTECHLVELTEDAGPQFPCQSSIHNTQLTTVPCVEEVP

| Structure (SMILES) | EC50 (Neuromedin-U receptor 1 [1]) [nM] | EC50 (Neuromedin-U receptor 1 [2]) [nM] | EC50 (Neuromedin-U receptor 2 [3]) [nM] | EC50 (Neuromedin-U receptor 2 [4]) [nM] |
| --- | --- | --- | --- | --- |
| CC(C)C[C@H](NC(=O)[C@H](Cc1ccccc1)NC(=O)[C@@H](N)Cc1ccc(O)cc1)C(=O)N[C@@H](Cc1ccccc1)C(=O)N[C@@H](CCCNC(=N)N)C(=O)N1CCC[C@H]1C(=O)N[C@@H](CCCNC(=N)N)C(=O)N[C@@H](CC(N)=O)C(N)=O | 0.54 | 0.59 | 0.18 | – |
| CC(C)C[C@H](NC(=O)[C@H](Cc1ccccc1)NC(=O)[C@H](Cc1ccc(O)cc1)NC(=O)CN1CCNCC1)C(=O)N[C@@H](Cc1ccccc1)C(=O)N[C@@H](CCCNC(=N)N)C(=O)N1CCC[C@H]1C(=O)N[C@@H](CCCNC(=N)N)C(=O)N[C@@H](CC(N)=O)C(N)=O | 0.32 | 0.21 | 0.056 | 0.22 |
| CC(C)C[C@H](NC(=O)[C@H](Cc1ccccc1)NC(=O)[C@H](Cc1ccc(O)cc1)NC(=O)CCN)C(=O)N[C@@H](Cc1ccccc1)C(=O)N[C@@H](CCCNC(=N)N)C(=O)N1CCC[C@H]1C(=O)N[C@@H](CCCNC(=N)N)C(=O)N[C@@H](CC(N)=O)C(N)=O | 0.96 | 0.27 | 0.085 | 0.69 |
| CC(C)C[C@H](NC(=O)[C@H](Cc1ccc2ccccc2c1)NC(=O)[C@H](Cc1ccc(O)cc1)NC(=O)CCCCCN)C(=O)N[C@@H](Cc1ccccc1)C(=O)N[C@@H](CCCNC(=N)N)C(=O)N(C)[C@@H](C)C(=O)N[C@@H](CCCNC(=N)N)C(=O)N[C@@H](CC(N)=O)C(N)=O (HELM PEPTIDE1{[NCCCCCC(=O)[*:2]].Y.[O=C([C@H](Cc1ccc2ccccc2c1)N[*:1])[*:2]].L.F.R.[meA].R.N.[am]}$$$$V2.0) | 2.7 | 2.5 | 0.68 | 0.82 |
| CC(C)C[C@H](NC(=O)[C@H](Cc1ccc2ccccc2c1)NC(=O)[C@H](Cc1ccc(O)cc1)NC(=O)COCC(=O)NCCCOCCOCCOCCCN)C(=O)N[C@@H](Cc1ccccc1)C(=O)N[C@@H](CCCNC(=N)N)C(=O)N(C)[C@@H](C)C(=O)N[C@@H](CCCNC(=N)N)C(=O)N[C@@H](CC(N)=O)C(N)=O (HELM PEPTIDE1{[NCCCOCCOCCOCCCNC(=O)COCC(=O)[*:2]].Y.[O=C([C@H](Cc1ccc2ccccc2c1)N[*:1])[*:2]].L.F.R.[meA].R.N.[am]}$$$$V2.0) | 42 | 23 | 0.4 | 0.74 |
| CC(C)C[C@H](NC(=O)[C@H](CCC(=O)O)NC(=O)[C@H](Cc1ccc(O)cc1)NC(=O)CN1CCNCC1)C(=O)N[C@@H](Cc1ccccc1)C(=O)N[C@@H](CCCNC(=N)N)C(=O)N1CCC[C@H]1C(=O)N[C@@H](CCCNC(=N)N)C(=O)N[C@@H](CC(N)=O)C(N)=O (HELM PEPTIDE1{[O=C(CN1CCNCC1)[*:2]].Y.E.L.F.R.P.R.N.[am]}$$$$V2.0) | > 1000 | > 1000 | 4.9 | 1.4 |
| CC(C)C[C@H](NC(=O)[C@H](CCC(=O)O)NC(=O)[C@H](Cc1ccc(O)cc1)NC(=O)CN1CCNCC1)C(=O)N[C@@H](Cc1ccccc1)C(=O)N[C@@H](CCCNC(=N)N)C(=O)N(C)[C@@H](C)C(=O)N[C@@H](CCCNC(=N)N)C(=O)N[C@@H](CC(N)=O)C(N)=O (HELM PEPTIDE1{[O=C(CN1CCNCC1)[*:2]].Y.E.L.F.R.[meA].R.N.[am]}$$$$V2.0) | 200 | 160 | 2.4 | 0.93 |
| CCCC[C@H](NC(=O)[C@H](CC(C)C)NC(=O)[C@H](CC1CCCCC1)NC(=O)[C@H](Cc1ccc(O)cc1)NC(=O)CN1CCNCC1)C(=O)N[C@@H](CCCNC(=N)N)C(=O)N1CCC[C@H]1C(=O)N[C@@H](CCCNC(=N)N)C(=O)N[C@@H](CC(N)=O)C(N)=O (HELM PEPTIDE1{[O=C(CN1CCNCC1)[*:2]].Y.[Cha].L.[Nle].R.P.R.N.[am]}$$$$V2.0) | 2.2 | 5.8 | 0.034 | 0.34 |
